Measured values from different studies.
Protocols differ between the studies behind these lines.
CSF1R autoinhibited: Macrophage colony-stimulating factor 1 receptor, autoinhibited (CSF1R, Homo sapiens, UniProt P07333)
CSF1R: Macrophage colony-stimulating factor 1 receptor (CSF1R, Homo sapiens, UniProt P07333)

| Structure (SMILES) | target | read-out | mode | method | tested at | quantity | result |
| --- | --- | --- | --- | --- | --- | --- | --- |
| C1=C/COCc2cc(ccc2OCCN2CCCC2)Nc2nccc(n2)-c2cccc(c2)COC/1 | CSF1R autoinhibited | binding | – | – | 0.1 µM | remaining binding | 53% |
| Cc1ccc(NC(=O)c2ccnc(C(F)(F)F)c2)cc1-c1cc(OCCO)nc(N2CCOCC2)c1 | CSF1R autoinhibited | binding | – | competition with immobilised ligand | 1 µM | remaining binding | 87% |
| N#Cc1ccc(NC(=O)Nc2ccccc2)cc1 | CSF1R | cell-free assay | – | competition with immobilised ligand | 25 µM | remaining binding | 61% |
| CC#CC(=O)N1CCC[C@H]1c1nc(-c2ccc(C(=O)Nc3ccccn3)cc2)c2c(N)nccn12 | CSF1R | enzyme activity | inhibitor | – | 1 µM | inhibition | 0% |
| COc1ccc2[nH]c3c4[nH]c5ccc(OC)cc5c4c4c(c3c2c1)C(=O)NC4=O | CSF1R | binding | – | competition with immobilised ligand | 1 µM | remaining binding | 58% |
| C=CC(=O)N1CCC([C@@H]2CCNc3c(C(N)=O)c(-c4ccc(Oc5ccccc5)cc4)nn32)CC1 | CSF1R autoinhibited | cell-free assay | – | – | 1 µM | inhibition | 0% |
| C#Cc1cnc(Nc2ccnc(CO)c2)nc1Nc1ccccc1S(C)(=O)=NC#N (centres unmarked) | CSF1R | cell-free assay | – | – | 1 µM | remaining signal | 53% |
| CCCCC(=O)Nc1ccc(-c2ccc3ncn(CCC)c(=O)c3c2)cn1 | CSF1R | binding | – | competition with immobilised ligand | 0.5 µM | remaining binding | 88% |
